Measurements as given in ChEMBL document CHEMBL1136923, “Highly potent, orally available anti-inflammatory broad-spectrum chemokine inhibitors” (J Med Chem, 2009).

Tests used:
[1] = target: T1, C-C chemokine receptor type 1 (Homo sapiens) (UniProt P32246); experiment: Antagonist activity at CCR1 in human THP1 cells assessed as inhibition of CCL3-induced chemotaxis after 2 hrs by microtiter format trans-well migration assay; assay type: functional, cell-based; details: THP-1
T1 sequence (whole entry): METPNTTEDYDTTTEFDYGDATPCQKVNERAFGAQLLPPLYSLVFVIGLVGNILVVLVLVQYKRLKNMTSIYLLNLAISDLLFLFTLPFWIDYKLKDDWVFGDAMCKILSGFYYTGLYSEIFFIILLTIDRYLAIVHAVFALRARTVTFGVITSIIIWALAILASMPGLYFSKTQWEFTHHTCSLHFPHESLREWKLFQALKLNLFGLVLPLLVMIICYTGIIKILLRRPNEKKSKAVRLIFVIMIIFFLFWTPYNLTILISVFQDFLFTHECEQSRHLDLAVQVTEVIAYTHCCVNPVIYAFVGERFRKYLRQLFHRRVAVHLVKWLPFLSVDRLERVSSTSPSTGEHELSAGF
In short: (§1)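 Microtiter trans-well migration assay in Gey's balanced salt solution with 1 mg/mL endotoxin-free BSA, no fetal calf serum. Migration ran 2 h at 37 °C. Compounds dissolved in DMSO and added to both top and bottom compartments, final DMSO 1%.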

[2] = target: C-C chemokine receptor type 2 (Homo sapiens) (UniProt P41597); experiment: Antagonist activity at CCR2 in human THP1 cells assessed as inhibition of CCL2-induced chemotaxis at 1000 nM after 2 hrs by microtiter format trans-well migration assay; assay type: functional, cell-based; details: THP-1; in short: as §1
Sequence of C-C chemokine receptor type 2 (Homo sapiens) (P41597 whole entry, looked up): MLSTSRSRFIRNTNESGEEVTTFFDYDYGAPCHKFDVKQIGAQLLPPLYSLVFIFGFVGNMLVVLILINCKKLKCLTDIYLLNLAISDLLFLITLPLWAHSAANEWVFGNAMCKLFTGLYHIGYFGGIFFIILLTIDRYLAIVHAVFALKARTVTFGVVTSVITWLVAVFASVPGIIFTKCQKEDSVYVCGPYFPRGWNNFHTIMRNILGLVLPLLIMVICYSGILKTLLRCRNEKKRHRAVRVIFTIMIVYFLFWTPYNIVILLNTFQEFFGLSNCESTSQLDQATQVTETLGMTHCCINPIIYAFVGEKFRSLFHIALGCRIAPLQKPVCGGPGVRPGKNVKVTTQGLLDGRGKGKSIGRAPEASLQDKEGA

[3] = target: C-C chemokine receptor type 2 (Homo sapiens) (UniProt P41597); experiment: Antagonist activity at CCR2 in human THP1 cells assessed as inhibition of CCL2-induced chemotaxis at 100 nM after 2 hrs by microtiter format trans-well migration assay; assay type: functional, cell-based; details: THP-1; in short: as §1
[4] = target: C-C chemokine receptor type 2 (Homo sapiens) (UniProt P41597); experiment: Antagonist activity at CCR2 in human THP1 cells assessed as inhibition of CCL2-induced chemotaxis at 10 nM after 2 hrs by microtiter format trans-well migration assay; assay type: functional, cell-based; details: THP-1; in short: as §1
[5] = target: C-C chemokine receptor type 2 (Homo sapiens) (UniProt P41597); experiment: Antagonist activity at CCR2 in human THP1 cells assessed as inhibition of CCL2-induced chemotaxis at 1 nM after 2 hrs by microtiter format trans-well migration assay; assay type: functional, cell-based; details: THP-1; in short: as §1
[6] = target: C-C chemokine receptor type 2 (Homo sapiens) (UniProt P41597); experiment: Antagonist activity at CCR2 in human THP1 cells assessed as inhibition of CCL2-induced chemotaxis at 0.01 nM after 2 hrs by microtiter format trans-well migration assay; assay type: functional, cell-based; details: THP-1; in short: as §1
[7] = target: C-C chemokine receptor type 5 (Homo sapiens) (UniProt P51681); experiment: Antagonist activity at CCR5 in human THP1 cells assessed as inhibition of CCL5-induced chemotaxis at 1000 nM after 2 hrs by microtiter format trans-well migration assay; assay type: functional, cell-based; details: THP-1; in short: as §1
Sequence of C-C chemokine receptor type 5 (Homo sapiens) (P51681 whole entry, looked up): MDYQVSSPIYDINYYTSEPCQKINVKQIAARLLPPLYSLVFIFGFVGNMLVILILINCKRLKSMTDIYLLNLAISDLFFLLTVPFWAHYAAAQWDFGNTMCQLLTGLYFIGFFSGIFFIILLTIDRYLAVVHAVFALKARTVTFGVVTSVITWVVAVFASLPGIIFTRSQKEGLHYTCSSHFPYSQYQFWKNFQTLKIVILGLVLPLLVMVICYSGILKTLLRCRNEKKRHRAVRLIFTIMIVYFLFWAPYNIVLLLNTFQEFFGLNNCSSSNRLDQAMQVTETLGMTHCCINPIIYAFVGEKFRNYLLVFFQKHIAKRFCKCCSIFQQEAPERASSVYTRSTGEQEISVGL

[8] = target: C-C chemokine receptor type 5 (Homo sapiens) (UniProt P51681); experiment: Antagonist activity at CCR5 in human THP1 cells assessed as inhibition of CCL5-induced chemotaxis at 0.1 nM after 2 hrs by microtiter format trans-well migration assay; assay type: functional, cell-based; details: THP-1; in short: as §1
[9] = target: C-X-C chemokine receptor type 4 (Homo sapiens) (UniProt P61073); experiment: Antagonist activity at CXCR4 in human THP1 cells assessed as inhibition of CXCL12-induced chemotaxis at 100 nM after 2 hrs by microtiter format trans-well migration assay; assay type: functional, cell-based; details: THP-1; in short: as §1
Sequence of C-X-C chemokine receptor type 4 (Homo sapiens) (P61073 whole entry): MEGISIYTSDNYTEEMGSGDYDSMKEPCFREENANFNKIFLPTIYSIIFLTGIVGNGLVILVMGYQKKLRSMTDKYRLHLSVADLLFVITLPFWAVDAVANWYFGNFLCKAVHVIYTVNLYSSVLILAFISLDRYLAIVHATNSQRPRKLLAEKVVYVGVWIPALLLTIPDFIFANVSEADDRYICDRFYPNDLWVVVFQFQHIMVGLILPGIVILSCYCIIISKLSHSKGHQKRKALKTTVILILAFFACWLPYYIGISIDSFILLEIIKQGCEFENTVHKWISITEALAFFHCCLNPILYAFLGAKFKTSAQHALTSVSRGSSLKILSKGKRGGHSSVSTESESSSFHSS

[10] = target: T2, C5a anaphylatoxin chemotactic receptor 1 (Homo sapiens) (UniProt P21730); experiment: Antagonist activity at C5a receptor in human PMNC assessed as inhibition of C5a-induced chemotaxis at 100 nM after 2 hrs by microtiter format trans-well migration assay; assay type: functional; in short: as §1
T2 sequence (whole entry): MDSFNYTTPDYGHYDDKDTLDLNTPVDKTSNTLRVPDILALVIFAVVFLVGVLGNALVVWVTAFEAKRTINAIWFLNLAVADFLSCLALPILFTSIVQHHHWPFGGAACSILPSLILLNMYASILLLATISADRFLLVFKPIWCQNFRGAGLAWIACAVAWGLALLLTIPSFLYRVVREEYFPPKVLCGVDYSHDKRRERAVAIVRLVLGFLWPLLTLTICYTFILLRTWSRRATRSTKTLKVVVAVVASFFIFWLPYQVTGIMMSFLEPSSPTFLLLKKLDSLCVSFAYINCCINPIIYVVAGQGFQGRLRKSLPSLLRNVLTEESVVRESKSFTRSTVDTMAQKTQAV

[11] = target: T2, C5a anaphylatoxin chemotactic receptor 1 (Homo sapiens); experiment: Antagonist activity at C5a receptor in human PMNC assessed as inhibition of C5a-induced chemotaxis at 10 nM after 2 hrs by microtiter format trans-well migration assay; assay type: functional; in short: as §1
[12] = target: T2, C5a anaphylatoxin chemotactic receptor 1 (Homo sapiens); experiment: Antagonist activity at C5a receptor in human PMNC assessed as inhibition of C5a-induced chemotaxis at 0.1 nM after 2 hrs by microtiter format trans-well migration assay; assay type: functional; in short: as §1
[13] = target: T2, C5a anaphylatoxin chemotactic receptor 1 (Homo sapiens); experiment: Antagonist activity at C5a receptor in human PMNC assessed as inhibition of C5a-induced chemotaxis at 0.01 nM after 2 hrs by microtiter format trans-well migration assay; assay type: functional; in short: as §1
THP-1 [14] = experiment: Endogenous chemoattractant activity at human THP1 cells assessed as cell migration at 1000 uM after 2 hrs by microtiter format trans-well migration assay; assay type: functional
[15] = target: C-X-C chemokine receptor type 4 (Homo sapiens) (UniProt P61073); experiment: Antagonist activity at CXCR4 in human THP1 cells assessed as inhibition of CXCL12-induced chemotaxis at 0.01 nM after 2 hrs by microtiter format trans-well migration assay; assay type: functional, cell-based; details: THP-1; in short: as §1
THP-1 [16] = experiment: Endogenous chemoattractant activity at human THP1 cells assessed as cell migration at 10 uM after 2 hrs by microtiter format trans-well migration assay; assay type: functional
THP-1 [17] = experiment: Endogenous chemoattractant activity at human THP1 cells assessed as cell migration at 0.01 nM after 2 hrs by microtiter format trans-well migration assay; assay type: functional
THP-1 [18] = experiment: Cytotoxicity against human THP1 cells up to 100 uM by trypan blue exclusion assay; assay type: cell-based
Mus musculus [19] = experiment: Antiinflammatory activity in mouse assessed as inhibition of LPS-induced TNFalpha upregulation at 0.025 mg, sc measured 2 hrs after LPS challenge; assay type: functional
In short: (§2)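 Murine sublethal endotoxemia: LPS given intraperitoneally, with serum TNF-α measured 2 h after the LPS injection as the end point. Compound was given subcutaneously or orally. Vehicle was 0.6% DMSO and 1% carboxymethylcellulose (final concentrations) in sterile water. Effect is reported as % relative to control.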

Mus musculus [20] = experiment: Antiinflammatory activity in mouse assessed as inhibition of LPS-induced TNFalpha upregulation at 0.25 mg, sc measured 2 hrs after LPS challenge; assay type: functional; in short: as §2
Mus musculus [21] = experiment: Antiinflammatory activity in mouse assessed as inhibition of LPS-induced TNFalpha upregulation at 0.025 mg, po measured 2 hrs after LPS challenge; assay type: functional; in short: as §2
Mus musculus [22] = experiment: Antiinflammatory activity in po dosed mouse assessed as inhibition of LPS-induced TNFalpha upregulation measured 2 hrs after LPS challenge relative to control; assay type: functional
In short: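 Murine sublethal LPS endotoxemia screen. LPS is injected intraperitoneally and serum TNF-α is measured 2 h later as the end point. Compound is given subcutaneously or orally in a vehicle of 0.6% DMSO plus 1% carboxymethylcellulose (final concentrations) in sterile water. Values are % relative to control.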

[23] = Volume of distribution at steady state in Sprague-Dawley rat at 1 mg/kg, iv administered as single dose; assay type: ADME, organism-based; parameters: dose 1 mg/kg, route intravenous; details: in vivo, read-out: Vdss
In short: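 Male Sprague-Dawley rats, three per compound, receive a single intravenous dose in 5% DMSO in 0.9% saline. Food and water are given ad libitum. Plasma is taken at 5, 15, 30, 60, 120, 180, 240 and 480 min. Drug is measured by LC/MS/MS after extraction with 0.1% formic acid in acetonitrile. The curve is back-extrapolated to time zero assuming an initial volume of 0.26 L/kg.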

CCCCCCCCCCC(C)(C)C(=O)N[C@H]1CCCCNC1=O
ED50 [1]: 0.15 nM | inhibition [2]: 97% | inhibition [3]: 93% | inhibition [4]: 96% | inhibition [5]: 81% | inhibition [6]: 12% | inhibition [7]: 100% | inhibition [8]: 16.5% | inhibition [9]: 111% | inhibition [10]: 16% | inhibition [11]: -3% | inhibition [12]: 26.5% | inhibition [13]: 20% | Activity (THP-1 [14]): 1602% | inhibition [15]: 15.5% | Activity (THP-1 [16]): 2540% | Activity (THP-1 [17]): 5337% | Activity (THP-1 [18]): Non-toxic | inhibition (INH) (Mus musculus [19]): 64% | inhibition (INH) (Mus musculus [20]): 79% | inhibition (INH) (Mus musculus [21]): 44% | inhibition (INH) (Mus musculus [22]): 70% | Vd [23]: 2 L/kg
